In data set [1] the target is T1, Protein cereblon/Mitogen-activated protein kinase 14 (Homo sapiens, UniProt Q16539+Q96SW2). As to the kind of experiment: Protac activity at CRBN/p38alpha in human T47D cells assessed as p38alpha degradation at 1 uM measured after 24 hrs by immunoblotting analysis. Format: cell-based. A digest of the protocol: (§1)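 MDA-MB-231 and T47D cells exposed 24 h to 1 µM; N-methylated imide analogues tested alongside. RIPA lysates immunoblotted for p38α, intensities quantified from infrared imaging.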
Background: Immunoblotting shows a protein as a band on a membrane.
Target sequence in this assay (Q16539 2-360 limits assumed): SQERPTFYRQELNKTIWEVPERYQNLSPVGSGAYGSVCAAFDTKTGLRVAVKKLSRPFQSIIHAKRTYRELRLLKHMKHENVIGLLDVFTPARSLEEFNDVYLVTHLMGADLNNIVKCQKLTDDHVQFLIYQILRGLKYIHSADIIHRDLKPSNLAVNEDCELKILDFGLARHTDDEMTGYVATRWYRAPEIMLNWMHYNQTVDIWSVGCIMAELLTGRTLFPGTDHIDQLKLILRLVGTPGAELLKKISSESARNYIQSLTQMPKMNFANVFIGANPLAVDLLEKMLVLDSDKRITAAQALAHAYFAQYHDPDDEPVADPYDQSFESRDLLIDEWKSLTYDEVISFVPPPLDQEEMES
Target sequence in this assay (Q96SW2 whole entry partner): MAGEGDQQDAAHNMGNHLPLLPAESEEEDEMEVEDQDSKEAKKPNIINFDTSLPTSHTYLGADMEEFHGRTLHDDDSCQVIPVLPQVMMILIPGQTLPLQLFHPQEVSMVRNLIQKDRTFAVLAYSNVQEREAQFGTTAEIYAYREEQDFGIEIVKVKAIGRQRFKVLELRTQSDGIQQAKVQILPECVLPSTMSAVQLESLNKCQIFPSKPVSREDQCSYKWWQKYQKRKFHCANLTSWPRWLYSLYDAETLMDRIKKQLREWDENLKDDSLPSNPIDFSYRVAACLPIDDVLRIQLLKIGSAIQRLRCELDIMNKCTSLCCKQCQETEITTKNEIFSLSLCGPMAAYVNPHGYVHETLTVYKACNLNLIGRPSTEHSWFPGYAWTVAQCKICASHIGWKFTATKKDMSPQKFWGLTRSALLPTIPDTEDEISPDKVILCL

Data set [2] addresses T1, Protein cereblon/Mitogen-activated protein kinase 14. The data set can be described thus: Protac activity at CRBN/p38alpha in human MDA-MB-231 cells assessed as p38alpha degradation at 1 uM measured after 24 hrs by immunoblotting analysis. The data set is classed as cell-based. In outline: as §1
Target sequence in this assay (Q16539 2-360 limits assumed): as the sequence (Q16539 2-360 limits assumed) above
Target sequence in this assay (Q96SW2 whole entry partner): as the sequence (Q96SW2 whole entry partner) above
The target is the same in data set [3]. As to the kind of experiment: Protac activity at CRBN/p38alpha in human MDA-MB-231 cells assessed as reduction in UV-induced MK2 phosphorylation at 1 uM after 24 hrs by immunoblotting analysis. The data set is classed as cell-based. A digest of the protocol: (§2)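 MDA-MB-231 cells pre-incubated with compound, then p38α pathway stimulated with UV at 30 J/m2; PH797804 reference at 2 µM. Lysates immunoblotted for phospho-MK2. Cells grown in DMEM with 10% FBS at 37 °C, 5% CO2.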
Target sequence in this assay (Q16539 2-360 limits assumed): as the sequence (Q16539 2-360 limits assumed) above
Target sequence in this assay (Q96SW2 whole entry partner): as the sequence (Q96SW2 whole entry partner) above

The target is the same in data set [4]. As to the kind of experiment: Protac activity at CRBN/p38alpha in human BBL358 cells assessed as p38alpha degradation at 10 uM measured after 24 hrs by immunoblotting analysis. The data set is classed as cell-based. In outline: (§3)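 BBL358 or T47D cells given compound 10 µM for 24 h. RIPA lysates run on SDS-PAGE and immunoblotted for p38α. Odyssey infrared band intensities give p38α/tubulin ratio, normalised to untreated cells and reported as % degradation. Mean ±SEM with n=2 or more (one set: n=2 BBL358, n=1 T47D).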
Target sequence in this assay (Q16539 2-360 limits assumed): as the sequence (Q16539 2-360 limits assumed) above
Target sequence in this assay (Q96SW2 whole entry partner): as the sequence (Q96SW2 whole entry partner) above

For data set [5] the target is unchanged. The data set can be described thus: Protac activity at CRBN/p38alpha in human T47D cells assessed as p38alpha degradation at 10 uM measured after 24 hrs by immunoblotting analysis. Format: cell-based. A digest of the protocol:
as §3
Target sequence in this assay (Q16539 2-360 limits assumed): as the sequence (Q16539 2-360 limits assumed) above
Target sequence in this assay (Q96SW2 whole entry partner): as the sequence (Q96SW2 whole entry partner) above

Data set [6] shares this target. As to the kind of experiment: Protac activity at CRBN/p38alpha in human T47D cells assessed as p38alpha degradation measured after 24 hrs by immunoblotting analysis. The data set is classed as cell-based. In outline: (§4)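 T47D and MDA-MB-231 cells treated with a concentration series for 24 h; lysates immunoblotted for p38α. p38α/tubulin band ratio normalised to untreated cells; DC50 (conc. giving 50% degradation) fitted from biological duplicates.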
Target sequence in this assay (Q16539 whole entry): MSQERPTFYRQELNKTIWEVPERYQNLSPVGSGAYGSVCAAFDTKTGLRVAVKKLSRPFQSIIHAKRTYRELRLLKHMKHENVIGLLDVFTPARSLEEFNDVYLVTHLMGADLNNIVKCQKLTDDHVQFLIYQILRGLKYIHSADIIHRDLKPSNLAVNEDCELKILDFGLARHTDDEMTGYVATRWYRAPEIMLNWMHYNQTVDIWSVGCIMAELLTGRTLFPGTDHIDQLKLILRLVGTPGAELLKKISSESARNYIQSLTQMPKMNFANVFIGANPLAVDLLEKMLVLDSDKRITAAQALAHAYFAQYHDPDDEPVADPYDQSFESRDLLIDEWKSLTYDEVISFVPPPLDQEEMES
Target sequence in this assay (Q96SW2 whole entry): as the sequence (Q96SW2 whole entry partner) above

The target is the same in data set [7]. The data set can be described thus: Protac activity at CRBN/p38alpha in human retina epithelial cells assessed as p38alpha degradation at 1 uM measured after 24 hrs by immunoblotting analysis. The data set is classed as tissue-based. The conditions noted are these: Epithelial cell.
Target sequence in this assay (Q16539 2-360 limits assumed): as the sequence (Q16539 2-360 limits assumed) above
Target sequence in this assay (Q96SW2 whole entry partner): as the sequence (Q96SW2 whole entry partner) above
The nature of data set [8]: Induction of change in p38alpha protein expression in human MDA-MB-231 cells at 1 uM incubated for 16 hrs by mass spectrometry based proteomic analysis. The conditions noted are these: mda-mb-231, 16 h. The data set is classed as cell-based. A digest of the protocol: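 MDA-MB-231 cells SILAC-labelled to ≥95% in arginine/lysine-free DMEM-F12 with 2% dialysed FBS; heavy cells got compound, light cells got DMSO, 16 h. Lysis in 4% SDS, 0.1 M DTT, Tris pH 7.6; FASP trypsin digestion overnight at 37 °C; nano-LC C18 MS/MS with 300 min run; protein-level heavy/light change.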

Data set [9] has as its target T2, Protein cereblon/Mitogen-activated protein kinase 11 (Homo sapiens, UniProt Q15759+Q96SW2). As to the kind of experiment: Protac activity at CRBN/p38beta in human T47D cells assessed as p38beta degradation at 1 uM measured after 24 hrs by immunoblotting analysis. The data set is classed as cell-based.
Target sequence in this assay (Q15759 whole entry): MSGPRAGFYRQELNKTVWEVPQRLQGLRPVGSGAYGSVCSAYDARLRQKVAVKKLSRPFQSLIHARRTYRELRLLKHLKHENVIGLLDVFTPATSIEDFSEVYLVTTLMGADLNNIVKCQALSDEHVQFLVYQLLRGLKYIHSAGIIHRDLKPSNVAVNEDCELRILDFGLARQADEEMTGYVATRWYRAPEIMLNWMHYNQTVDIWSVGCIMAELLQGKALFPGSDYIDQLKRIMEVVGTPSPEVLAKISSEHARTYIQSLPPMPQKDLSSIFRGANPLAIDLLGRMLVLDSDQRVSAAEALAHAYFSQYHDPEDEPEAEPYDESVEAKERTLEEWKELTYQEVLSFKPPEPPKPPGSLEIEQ
Target sequence in this assay (Q96SW2 whole entry): as the sequence (Q96SW2 whole entry partner) above
Data set [10] deals with T2, Protein cereblon/Mitogen-activated protein kinase 11. As to the kind of experiment: Protac activity at CRBN/p38beta in human retina epithelial cells assessed as p38beta degradation at 1 uM measured after 24 hrs by immunoblotting analysis. Format: tissue-based. The conditions noted are these: Epithelial cell.
Target sequence in this assay (Q15759 whole entry, looked up): as the sequence (Q15759 whole entry) above
Target sequence in this assay (Q96SW2 whole entry, looked up): as the sequence (Q96SW2 whole entry partner) above
A short description of data set [11]: Protac activity at CRBN/p38beta in mouse bone marrow derived macrophages assessed as p38beta degradation at 1 uM measured after 24 hrs by immunoblotting analysis. The conditions noted are these: Macrophage.
For data set [12], the target named is T2, Protein cereblon/Mitogen-activated protein kinase 11. The data set can be described thus: Protac activity at CRBN/p38beta in […] cells assessed as p38beta degradation at 1 uM measured after 24 hrs by immunoblotting analysis. The data set is classed as cell-based.
Target sequence in this assay (Q15759 whole entry, looked up): as the sequence (Q15759 whole entry) above
Target sequence in this assay (Q96SW2 whole entry, looked up): as the sequence (Q96SW2 whole entry partner) above
For data set [13], the target named is T1, Protein cereblon/Mitogen-activated protein kinase 14. The data set can be described thus: Protac activity at CRBN/p38alpha in human MDA-MB-231 cells assessed as reduction in UV-induced MK2 phosphorylation at 1 uM after 48 hrs by immunoblotting analysis. Format: cell-based. A digest of the protocol:
as §2

The nature of data set [14]: Protac activity at CRBN/p38alpha in mouse bone marrow derived macrophages assessed as p38alpha degradation at 1 uM measured after 24 hrs by immunoblotting analysis. The conditions noted are these: Macrophage.
Data set [15] addresses T1, Protein cereblon/Mitogen-activated protein kinase 14. As to the kind of experiment: Protac activity at CRBN/p38alpha in human MDA-MB-231 cells assessed as p38alpha degradation measured after 24 hrs by immunoblotting analysis. The data set is classed as cell-based. In outline:
as §4
Target sequence in this assay (Q16539 whole entry): as the sequence (Q16539 whole entry) above
Target sequence in this assay (Q96SW2 whole entry): as the sequence (Q96SW2 whole entry partner) above

Data set [16] shares this target. As to the kind of experiment: Protac activity at CRBN/p38alpha in […] cells assessed as p38alpha degradation at 1 uM measured after 24 hrs by immunoblotting analysis. The data set is classed as cell-based.
Data set [17] has as its target T2, Protein cereblon/Mitogen-activated protein kinase 11. As to the kind of experiment: Protac activity at CRBN/p38beta in human MDA-MB-231 cells assessed as p38beta degradation at 1 uM measured after 24 hrs by immunoblotting analysis. Format: cell-based.
Target sequence in this assay (Q15759 whole entry): as the sequence (Q15759 whole entry) above
Target sequence in this assay (Q96SW2 whole entry): as the sequence (Q96SW2 whole entry partner) above

The source made the active and inactive calls. The calls are words filed in the database; no cut-off is given here.

A word on the DC50: it is the midpoint of the concentration-degradation curve.

In the case of `C=C1c2cccc(NCCCCCCNC(=O)CCCn3cc(CCCCNC(=O)c4ccc(C)c(-n5c(C)cc(OCc6ccc(F)cc6F)c(Br)c5=O)c4)nn3)c2C(=O)N1C1CCC(=O)N(C)C1=O` (centres undefined), the result in [1], in data set [2] and in [3] was inactive.
With `Cc1ccc(C(=O)NCCOCCOCCNC(=O)c2ccc3c(c2)C(=O)N(C2CCC(=O)NC2=O)C3=O)cc1-n1c(C)cc(OCc2ccc(F)cc2F)c(Br)c1=O` (centres undefined), in data set [4], the Activity was found to be 55%.
As to `Cc1ccc(C(=O)NCCCCc2cn(CCCC(=O)NCCOCCOCCNc3cccc4c3C(=O)N(C3CCC(=O)NC3=O)C4=O)nn2)cc1-n1c(C)cc(OCc2ccc(F)cc2F)c(Br)c1=O` (centres undefined), the Activity in [5] was found to be 85%; in data set [4], 79%.
The corresponding values for `Cc1ccc(C(=O)NCCOCCOCCOCCOCCOCCOCCNc2cccc3c2C(=O)N(C2CCC(=O)NC2=O)C3=O)cc1-n1c(C)cc(OCc2ccc(F)cc2F)c(Br)c1=O` (centres undefined) are 20% and 82%.
For the compound `Cc1ccc(C(=O)NCCCCNc2cccc3c2C(=O)N(C2CCC(=O)NC2=O)C3=O)cc1-n1c(C)cc(OCc2ccc(F)cc2F)c(Br)c1=O` (centres undefined), in data set [4], the Activity was 8%.
For `Cc1ccc(C(=O)NCCCc2cn(CCCC(=O)NCCCCNc3cccc4c3C(=O)N(C3CCC(=O)NC3=O)C4=O)nn2)cc1-n1c(C)cc(OCc2ccc(F)cc2F)c(Br)c1=O` (centres undefined), the figures for the Activity in data set [5] and in [4] were 91% and 84%, respectively.
Turning to `Cc1ccc(C(=O)NCCc2cn(CCCC(=O)NCCCNc3cccc4c3C(=O)N(C3CCC(=O)NC3=O)C4=O)nn2)cc1-n1c(C)cc(OCc2ccc(F)cc2F)c(Br)c1=O` (centres undefined), the Activity in data set [5] was 42%; in [4] it was 36%.
For `Cc1ccc(C(=O)NCCc2cn(CCCC(=O)NCCCCNc3cccc4c3C(=O)N(C3CCC(=O)NC3=O)C4=O)nn2)cc1-n1c(C)cc(OCc2ccc(F)cc2F)c(Br)c1=O` (centres undefined), the Activity in [5] is 25%; in data set [4], 40%.
In the case of `Cc1ccc(C(=O)NCCCCc2cn(CCOCCOCCOCCOCCNc3cccc4c3C(=O)N(C3CCC(=O)NC3=O)C4=O)nn2)cc1-n1c(C)cc(OCc2ccc(F)cc2F)c(Br)c1=O` (centres undefined), the Activity in data set [5] is 41%; in [4], 92%.
The corresponding values for `Cc1ccc(C(=O)NCCCc2cn(CCCC(=O)NCCCNc3cccc4c3C(=O)N(C3CCC(=O)NC3=O)C4=O)nn2)cc1-n1c(C)cc(OCc2ccc(F)cc2F)c(Br)c1=O` (centres undefined) are 68% and 60%.
For `Cc1ccc(C(=O)NCCCCc2cn(CCOCCOCCOCCNc3cccc4c3C(=O)N(C3CCC(=O)NC3=O)C4=O)nn2)cc1-n1c(C)cc(OCc2ccc(F)cc2F)c(Br)c1=O` (centres undefined), in that order: 26% and 78%.
With `Cc1ccc(C(=O)NCCCCNC(=O)c2ccc3c(c2)C(=O)N(C2CCC(=O)NC2=O)C3=O)cc1-n1c(C)cc(OCc2ccc(F)cc2F)c(Br)c1=O` (centres undefined), the Activity in [4] was determined as 40%.
`Cc1ccc(C(=O)NCCCCc2cn(CC[C@H](N)C(=O)NCCCCNc3cccc4c3C(=O)N(C3CCC(=O)NC3=O)C4=O)nn2)cc1-n1c(C)cc(OCc2ccc(F)cc2F)c(Br)c1=O` (some centres undefined): the Activity in data set [5] worked out at 4%.
On to `Cc1ccc(C(=O)NCCCCc2cn(CCCC(=O)NCCNc3cccc4c3C(=O)N(C3CCC(=O)NC3=O)C4=O)nn2)cc1-n1c(C)cc(OCc2ccc(F)cc2F)c(Br)c1=O` (centres undefined), for which the Activity in data set [5] is 40%; in data set [4], 12%.
`Cc1ccc(C(=O)NCCCCc2cn(CCCC(=O)NCCOCCOCCNc3cccc4c3C(=O)N(C3CCC(=O)N(Cc5ccccc5[N+](=O)[O-])C3=O)C4=O)nn2)cc1-n1c(C)cc(OCc2ccc(F)cc2F)c(Br)c1=O` (centres undefined): the results for the Activity in [5] and in data set [4] were 20% and 3%, respectively.
As for `Cc1ccc(C(=O)NCCc2cn(CCCC(=O)NCCNc3cccc4c3C(=O)N(C3CCC(=O)NC3=O)C4=O)nn2)cc1-n1c(C)cc(OCc2ccc(F)cc2F)c(Br)c1=O` (centres undefined), the Activity in data set [5] is 8%.
As for `Cc1ccc(C(=O)NCCCCc2cn(CC[C@H](NC(=O)OC(C)(C)C)C(=O)NCCCCNc3cccc4c3C(=O)N(C3CCC(=O)NC3=O)C4=O)nn2)cc1-n1c(C)cc(OCc2ccc(F)cc2F)c(Br)c1=O` (some centres undefined), the figures for the Activity in data set [5] and in data set [4] were 93% and 81%, respectively.
The corresponding values for `C=C1c2cccc(NCCCCCNC(=O)CCCn3cc(CCCCNC(=O)c4ccc(C)c(-n5c(C)cc(OCc6ccc(F)cc6F)c(Br)c5=O)c4)nn3)c2C(=O)N1C1CCC(=O)NC1=O` (centres undefined) are 16% and 47%.
As for `Cc1ccc(C(=O)NCCOCCOCCNc2cccc3c2C(=O)N(C2CCC(=O)NC2=O)C3=O)cc1-n1c(C)cc(OCc2ccc(F)cc2F)c(Br)c1=O` (centres undefined), the Activity in [4] was found to be 60%.
As to `Cc1ccc(C(=O)NCCCCc2cn(CCCC(=O)NCCCNc3cccc4c3C(=O)N(C3CCC(=O)NC3=O)C4=O)nn2)cc1-n1c(C)cc(OCc2ccc(F)cc2F)c(Br)c1=O` (centres undefined), the Activity in [5] amounted to 87%; in data set [4], 74%.
On to `Cc1ccc(C(=O)NCCCCc2cn(CCCC(=O)NCCOCCOCCNC(=O)c3ccc4c(c3)C(=O)N(C3CCC(=O)N(Cc5ccccc5[N+](=O)[O-])C3=O)C4=O)nn2)cc1-n1c(C)cc(OCc2ccc(F)cc2F)c(Br)c1=O` (centres undefined), for which the Activity in data set [5] is 76%; in data set [4], 0.5%.
For `Cc1ccc(C(=O)NCCCCc2cn(CCCC(=O)NCCCCCNc3cccc4c3C(=O)N(C3CCC(=O)NC3=O)C4=O)nn2)cc1-n1c(C)cc(OCc2ccc(F)cc2F)c(Br)c1=O` (centres undefined), in that order: 82% and 77%.
For the compound `Cc1ccc(C(=O)NCCCCc2cn(CCCC(=O)NCCCCNc3cccc4c3C(=O)N(C3CCC(=O)N(C)C3=O)C4=O)nn2)cc1-n1c(C)cc(OCc2ccc(F)cc2F)c(Br)c1=O` (centres undefined), the result in data set [1], in data set [2] and in [3] was inactive.
On to `Cc1ccc(C(=O)NCCCCc2cn(CCCC(=O)NCCCCNc3cccc4c3C(=O)N(C3CCC(=O)NC3=O)C4=O)nn2)cc1-n1c(C)cc(OCc2ccc(F)cc2F)c(Br)c1=O` (centres undefined), for which the half-maximal degradation concentration (DC50) in data set [6] was 24 nM; in data set [9], 48.5 nM; in data set [15], 27.2 nM; in data set [17] it was 48.9 nM. For the same compound, the outcome in data set [7], in data set [10], in data set [11], in [12], in data set [13] and in data set [14] was Active. Further, the result in [3] and in [16] was Active. For the same compound, the Activity result in data set [8] is “Active”; in [5], 89%; in data set [4], 84%.
As for `Cc1ccc(C(=O)NCCCCc2cn(CCCC(=O)NCCCCCCNc3cccc4c3C(=O)N(C3CCC(=O)NC3=O)C4=O)nn2)cc1-n1c(C)cc(OCc2ccc(F)cc2F)c(Br)c1=O` (centres undefined), the Activity came to 47% in data set [5] and 67% in [4].

Source of the values: ChEMBL document CHEMBL4765369, “Optimal linker length for small molecule PROTACs that selectively target p38α and p38β for degradation” (Eur J Med Chem, 2020).
